Measurements reported in ChEMBL document CHEMBL4312003, “Optimization of biaryloxazolidinone as promising antibacterial agents against antibiotic-susceptible and antibiotic-resistant gram-positive bacteria” (Eur J Med Chem, 2020).
≈ marks a conversion by molar mass, not a printed value.

Legend:
Staphylococcus aureus [1] = assay: Antibacterial activity against methicillin-resistant Staphylococcus aureus assessed as complete reduction in bacterial cell growth by CLSI protocol based broth liquid microdilution method; assay type: functional
How it was run: (§1)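 Broth liquid microdilution per CLSI guidelines; isolates identified on an automated MicroScan system before testing. MIC taken as lowest concentration giving total inhibition of bacterial growth, reported in μg/mL. S. aureus ATCC29213 run as the control strain.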

Enterococcus faecalis = assay: Antibacterial activity against linezolid-resistant Enterococcus faecalis assessed as complete reduction in bacterial cell growth by CLSI protocol based broth liquid microdilution method; assay type: functional; how it was run: as §1
Staphylococcus aureus [2] = assay: Antibacterial activity against methicillin-sensitive Staphylococcus aureus assessed as complete reduction in bacterial cell growth by CLSI protocol based broth liquid microdilution method; assay type: functional; how it was run: as §1
Staphylococcus aureus [3] = assay: Antibacterial activity against Staphylococcus aureus ATCC 29213 assessed as complete reduction in bacterial cell growth by CLSI protocol based broth liquid microdilution method; assay type: functional; how it was run: as §1
MAO-A = molecular target: T1, MAO-A (Homo sapiens, UniProt P21397); assay: Inhibition of recombinant human MAO-A (active motif 31502) at 30 uM using luciferin as substrate incubated for 15 mins followed by substrate addition and measured after 60 mins by luminescence based method relative to control; settings: probe luciferin
T1 sequence (P21397 whole entry): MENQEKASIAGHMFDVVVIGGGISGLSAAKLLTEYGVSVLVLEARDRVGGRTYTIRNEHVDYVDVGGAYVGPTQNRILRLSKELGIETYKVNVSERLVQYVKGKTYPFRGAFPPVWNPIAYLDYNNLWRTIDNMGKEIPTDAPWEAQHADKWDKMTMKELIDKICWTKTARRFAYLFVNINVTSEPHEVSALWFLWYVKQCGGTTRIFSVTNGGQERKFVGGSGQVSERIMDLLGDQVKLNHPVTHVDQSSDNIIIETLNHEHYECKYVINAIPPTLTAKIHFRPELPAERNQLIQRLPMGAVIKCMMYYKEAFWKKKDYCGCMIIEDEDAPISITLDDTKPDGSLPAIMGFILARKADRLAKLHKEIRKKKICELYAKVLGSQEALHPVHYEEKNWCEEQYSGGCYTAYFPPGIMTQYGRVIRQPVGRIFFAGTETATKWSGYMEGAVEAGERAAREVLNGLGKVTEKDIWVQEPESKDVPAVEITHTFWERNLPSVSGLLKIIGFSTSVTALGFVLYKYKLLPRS
How it was run: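 Recombinant human MAO-A was measured with the MAO-Glo kit, modified. Compounds were in DMSO (1% DMSO final) and preincubated with enzyme 15 min at room temperature. Luciferin-derivative substrate was then added and the reaction run 60 min at room temperature. Luciferase detection reagent was added for 20 min and luminescence read. Buffer without enzyme served as the 100% inhibition control; DMSO alone as the no-inhibition control. Percent inhibition = (Max − signal)/(Max − Min)×100.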

Enterococcus faecium = assay: Antibacterial activity against vancomycin-resistant Enterococcus faecium assessed as complete reduction in bacterial cell growth by CLSI protocol based broth liquid microdilution method; assay type: functional; how it was run: as §1

Row | SMILES | MIC (Staphylococcus aureus [1]) [µg/mL] | MIC (Enterococcus faecalis) [µg/mL] | MIC (Staphylococcus aureus [2]) [µg/mL] | MIC (Staphylococcus aureus [3]) [µg/mL] | inhibition at 1 h, 30 µM (MAO-A) [%] | MIC (Enterococcus faecium) [µg/mL]
1 | CC(=O)NC[C@H]1CN(c2ccc(-c3ccc(/C=N/N4CCOCC4)c(F)c3)c(F)c2)C(=O)O1 | 0.25 (≈ 0.545 µM) | 0.25 (≈ 0.545 µM) | 0.25 (≈ 0.545 µM) | 0.25 (≈ 0.545 µM) | 80 | 0.25 (≈ 0.545 µM)
2 | CC(=O)NC[C@H]1CN(c2ccc(-c3ccc(/C=N/N4CCN(C)CC4)c(F)c3)c(F)c2)C(=O)O1 | 1 (≈ 2.12 µM) | 1 (≈ 2.12 µM) | 1 (≈ 2.12 µM) | 1 (≈ 2.12 µM) |  | 1 (≈ 2.12 µM)
3 | CC(=O)NC[C@H]1CN(c2ccc(-c3ccc(/C=N/N4CCNCC4)c(F)c3)c(F)c2)C(=O)O1 | 0.5 (≈ 1.09 µM) | 0.5 (≈ 1.09 µM) | 0.5 (≈ 1.09 µM) | 0.5 (≈ 1.09 µM) |  | 0.5 (≈ 1.09 µM)
4 | CC(=O)NC[C@H]1CN(c2ccc(-c3ccc(/C=N/N4CCNCC4)c(O)c3)c(F)c2)C(=O)O1 | 0.25 (≈ 0.549 µM) | 0.25 (≈ 0.549 µM) | 0.25 (≈ 0.549 µM) | 0.5 (≈ 1.1 µM) |  | 0.25 (≈ 0.549 µM)
5 | CC(=O)NC[C@H]1CN(c2ccc(-c3ccc(/C=N/N4CCN(C(=O)c5ccccc5)CC4)nc3)c(F)c2)C(=O)O1 | 1 (≈ 1.84 µM) | 2 (≈ 3.67 µM) | 2 (≈ 3.67 µM) | 1 (≈ 1.84 µM) |  | 1 (≈ 1.84 µM)
6 | COc1cc(-c2ccc(N3C[C@H](CNC(C)=O)OC3=O)cc2F)ccc1/C=N/N1CCOCC1 | 2 (≈ 4.25 µM) | 2 (≈ 4.25 µM) | 2 (≈ 4.25 µM) | 2 (≈ 4.25 µM) |  | 2 (≈ 4.25 µM)
7 | CCC(=O)N1CCN(/N=C/c2ccc(-c3ccc(N4C[C@H](CNC(C)=O)OC4=O)cc3F)cn2)CC1 | 1 (≈ 2.01 µM) | 1 (≈ 2.01 µM) | 1 (≈ 2.01 µM) | 1 (≈ 2.01 µM) |  | 0.5 (≈ 1.01 µM)
8 | CC(=O)NC[C@H]1CN(c2ccc(-c3ccc(/C=N/N4CCSCC4)cn3)c(F)c2)C(=O)O1 | 0.5 (≈ 1.09 µM) | 2 (≈ 4.37 µM) | 2 (≈ 4.37 µM) | 1 (≈ 2.19 µM) |  | 2 (≈ 4.37 µM)
9 | CC(=O)NC[C@H]1CN(c2ccc(-c3ccc(/C=N/N4CCNCC4)cn3)c(F)c2)C(=O)O1 | 2 (≈ 4.54 µM) | 2 (≈ 4.54 µM) | 2 (≈ 4.54 µM) | 2 (≈ 4.54 µM) |  | 2 (≈ 4.54 µM)
10 | CC(=O)NC[C@H]1CN(c2ccc(-c3ccc(/C=N/N4CCN(C)CC4)cn3)c(F)c2)C(=O)O1 | 1 (≈ 2.2 µM) | 2 (≈ 4.4 µM) | 2 (≈ 4.4 µM) | 2 (≈ 4.4 µM) |  | 2 (≈ 4.4 µM)
11 | COc1cc(-c2ccc(N3C[C@H](CNC(C)=O)OC3=O)cc2F)ccc1/C=N/N1CCSCC1 | 1 (≈ 2.06 µM) | 1 (≈ 2.06 µM) | 1 (≈ 2.06 µM) | 2 (≈ 4.11 µM) |  | 1 (≈ 2.06 µM)
12 | CC(=O)NC[C@H]1CN(c2ccc(-c3ccc(/C=N/N4CCSCC4)c(F)c3)c(F)c2)C(=O)O1 | 0.25 (≈ 0.527 µM) | 1 (≈ 2.11 µM) | 0.25 (≈ 0.527 µM) | 0.25 (≈ 0.527 µM) |  | 1 (≈ 2.11 µM)
13 | COC(=O)N1CCN(/N=C/c2ccc(-c3ccc(N4C[C@H](CNC(C)=O)OC4=O)cc3F)cn2)CC1 | 1 (≈ 2.01 µM) | 1 (≈ 2.01 µM) | 2 (≈ 4.01 µM) | 1 (≈ 2.01 µM) |  | 0.5 (≈ 1 µM)
14 | CC(=O)NC[C@H]1CN(c2ccc(-c3ccc(/C=N/N4CC[S+]([O-])CC4)nc3)c(F)c2)C(=O)O1 | 0.25 (≈ 0.528 µM) | 0.5 (≈ 1.06 µM) | 0.5 (≈ 1.06 µM) | 0.25 (≈ 0.528 µM) |  | 0.5 (≈ 1.06 µM)
